Source: PubChem (Broad Institute)
In the library only some 2.8% were active in any assay of this set; here they are far more common.
E-selectin induc: E-selectin induction in HUVECs, primary screen, imaging, HUVEC, immunofluorescence imaging, single point; P16581; normalized: neutral wells 0, TNF-alpha wells 100; activation, % at 7.58 µM; 0.37% of 260,000 active; AID 686992, 2013;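 active = mean E-selectin-positive cell signal at least 10% of the positive control, reached in at least 60% of replicates, without over 20% cell loss; inconclusive = no rule given, readout overlaps actives, possibly toxicity-flagged; inactive = the rest, including those meeting only one limit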
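Material: HUVEC primary endothelial cells; Amount: 3,000 cells per well; Dosing: single concentration; Medium: EGM-2 growth medium on 0.1% gelatin-coated wells; Read-out basis: percent E-selectin-positive cells; Signal: immunofluorescence imaging; Control set: TNF-alpha, DMSO.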
SIRT5 block: SIRT5 desuccinylase inhibitors, primary screen, biochemical, fluorescence imaging, single point, set 5. inhibition, % at 15 µM. 1.1% of 330,000 active. NAD-dependent protein deacylase sirtuin-5, mitochondrial (Homo sapiens), Q9NXA8. Purified SirT5, succinyl-peptide AMC, trypsin-coupled fluorescence; in the data active = inhibition above about 15%; inconclusive = no clear call, values can overlap the other calls
Target sequence (Q9NXA8 whole entry, looked up): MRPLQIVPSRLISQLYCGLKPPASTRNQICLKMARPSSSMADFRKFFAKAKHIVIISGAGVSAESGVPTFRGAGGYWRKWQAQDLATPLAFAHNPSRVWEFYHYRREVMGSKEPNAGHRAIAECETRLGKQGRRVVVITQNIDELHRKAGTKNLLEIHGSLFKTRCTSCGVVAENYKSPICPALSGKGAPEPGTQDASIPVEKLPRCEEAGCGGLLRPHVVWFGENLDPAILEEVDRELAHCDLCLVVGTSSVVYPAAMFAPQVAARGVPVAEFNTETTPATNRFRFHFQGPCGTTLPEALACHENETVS
DENV2 CPE rescue: inhibitors of DENV2 cytopathic effect, primary screen, cell-based, plate reader, single concentration | DENV2-infected cells, cytopathic effect rescue | CPE inhibition, % at 9.99 µM | 1.7% of 350,000 active; in the data active = CPE inhibition above about 20%, passing the limit was not always enough; inconclusive = no clear call, values can overlap the other calls; tested in BHK-21 cells;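 also: 0% = median of neutral control wells and 100% = median of positive control wells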
Starred values were filed as active, the others as inactive; ? = inconclusive; . = no result shown.

SMILES	E-selectin induc	SIRT5 block	DENV2 CPE rescue
O=C(C[C@H]1C[C@@H]2c3cc(NC(=O)Nc4ccc(F)cc4)ccc3O[C@@H]2[C@@H](CO)O1)NC1CCCCC1	0	.	?
Cc1noc(C)c1S(=O)(=O)N(C)C[C@H]1Oc2ccc(NC(=O)Nc3ccccc3)cc2CC(=O)N([C@H](C)CO)C[C@@H]1C	0	.	.
CCN1[C@@H]2Cn3c(ccc(-c4ccncc4)c3=O)[C@H]1[C@@H](C(=O)NCc1ccccc1)[C@@H]2CO	0	-4	1
COc1ccc(CN2C(=O)C(CC(=O)NCCc3ccccn3)CC(C(=O)N3CCOCC3)=C2C)cc1 (centres undefined)	0	21*	-7
C[C@@H]1CN([C@H](C)CO)C(=O)c2cc(NC(=O)CCCN(C)C)ccc2O[C@H]1CN(C)S(=O)(=O)c1cn(C)cn1	0	-1	6
C[C@H](CO)N1C[C@H](C)[C@H](CN(C)S(=O)(=O)c2ccc(F)cc2)Oc2ccc(NC(=O)Cn3cnnn3)cc2CC1=O	0	-5	1
O=C(C[C@H]1C[C@@H]2c3cc(NC(=O)Nc4ccccc4F)ccc3O[C@@H]2[C@@H](CO)O1)NCC1CC1	0	0	9
COc1c(Cl)cc(Br)c(OC)c1C(=O)NC(=O)Nc1nc(C)cc(C)n1	-4	-2	32*
COc1ccc2c3c(n(C)c2c1)[C@@H](CO)N(C(=O)c1cccnc1)CC31CN(C)C1	0	.	0
O=C(Nc1cc(F)ccc1F)N1CC(=O)N2[C@H](CO)[C@@H](c3ccc(/C=C/c4ccccc4)cc3)[C@@H]2C1	1	0	-4
Cc1nc(NC(=O)C2CC2)sc1C(=O)NC1CCCCC1	.	-3	1
CCOc1c2ccc(C(=O)NCc3ccc4c(c3)OCO4)cc2nn1CC	0	-12	32*
Cc1ccc(S(=O)(=O)Nc2ccc3c(c2)C(=O)N([C@H](C)CO)C[C@@H](C)[C@H](CN(C)C(=O)Nc2cccc4ccccc24)OCCCC[C@@H](C)O3)cc1	0	-1	-8
C[C@@H]1CN([C@H](C)CO)C(=O)c2c(c3ccccc3n2C)-c2ccccc2CO[C@@H]1CN(C)S(=O)(=O)c1ccc(Cl)cc1	0	19*	-1
O=C(O)C[C@H]1C[C@@H]2c3cc(NC(=O)Nc4ccc(F)cc4)ccc3O[C@@H]2[C@@H](CO)O1	0	-5	0
CCN(CC)C(=O)[C@H]1C[C@H](CC(=O)NCCc2ccccn2)C(=O)N2CCc3c([nH]c4cc(-c5ccco5)ccc34)[C@]12C	2	-5	0
CC(C)NC(=O)Nc1ccc2c(c1)C(=O)N([C@@H](C)CO)C[C@H](C)[C@@H](CN(C)Cc1ccc(Oc3ccccc3)cc1)O2	0	2	-1
N#CCc1ccc(NC(=O)c2cc(S(=O)(=O)N3CCOCC3)ccc2Cl)cc1	0	-5	60*
C[C@@H]1CN([C@@H](C)CO)S(=O)(=O)c2ccc(C3=CCCCC3)cc2O[C@H]1CN(C)C(=O)Cc1ccccc1	0	16*	-13
CN1CCN(C(=O)C[C@@H]2C[C@H]3c4cc(NC(=O)Nc5ccccc5)ccc4O[C@H]3[C@@H](CO)O2)CC1	4	.	7
CC1(C)C(=O)C2(CCCCC2)C(=O)OC1c1ccc(O)cc1 (centres undefined)	.	0	12
Cc1noc(C)c1NC(=O)Nc1cccc2c1O[C@H](CN(C)Cc1ccc3c(c1)OCO3)[C@@H](C)CN([C@@H](C)CO)C2=O	-7	2	21*
O=C(N[C@@H]1C=C[C@H](CC(=O)N2CCCCC2)O[C@H]1CO)c1ccc2c(c1)OCO2	0	0	0
COc1ccc(-c2nc3ccc(C)cn3c2Cc2cccc(F)c2)cc1OC	0	-7	33*
CCCNC(=O)Nc1ccc2c(c1)OC[C@H](C)N(C(=O)C1CCOCC1)C[C@H](C)[C@H](OC)CN(C)C2=O	0	1	3
SMILES	E-selectin induc	SIRT5 block	DENV2 CPE rescue
CNC(=O)c1cc(Cl)c(OC)c(OC)c1	0	-3	-2
CCC(=O)N1CC(=O)N2[C@@H](CO)[C@@H](c3ccc(C#Cc4cccc(OC)c4)cc3)[C@@H]2C1	0	0	8
CC(=O)N1Cc2cc(C(=O)NCc3cccc(F)c3)nc(-c3cccc(C4=CCCC4)c3)c2[C@@H]1CCO	0	0	3
C[C@@H]1CN([C@H](C)CO)C(=O)c2cc(NS(=O)(=O)c3ccc(Cl)cc3)ccc2O[C@@H](C)CCCCO[C@H]1CN(C)Cc1ccc2c(c1)OCO2	.	7	-2
COc1cc(-c2c(-c3ccc4c(c3)OCO4)noc2-c2ccsc2)ccc1F	0	17*	16
COc1ccc2c3c(n(C)c2c1)[C@H](CO)N(C(=O)c1cccc(F)c1)CC31CN(C(=O)c2cccc(F)c2)C1	0	-1	46*
C[C@@H]1CN([C@H](C)CO)S(=O)(=O)c2ccc(C3=CCCCC3)cc2O[C@@H]1CN(C)C(=O)Cc1ccccc1	0	13	-3
C[C@H]1CN([C@@H](C)CO)C(=O)CCCn2cc(nn2)CO[C@H]1CN(C)Cc1cccnc1	0	-4	-3
CO[C@@H]1CN(C)C(=O)c2ccc(NC(=O)c3ccccc3)cc2OC[C@H](C)N(C(=O)CN(C)C)C[C@H]1C	0	3	6
CC1(C(=O)Nc2cccc(OC(F)(F)F)c2)Cc2c(-c3cccc(C(N)=O)c3)ccnc2O1 (centres undefined)	0	0	21*
COc1ccc(NC(=O)N(C)C[C@@H]2OCCCC[C@@H](C)Oc3ccc(NC(=O)Nc4ccc5c(c4)OCO5)cc3C(=O)N([C@H](C)CO)C[C@H]2C)cc1	0	15*	-2
COc1cccc(CNc2nc3cc(-c4ccccc4)sc3c(=O)n2C)c1OC	0	1	10
C[C@@H]1CN([C@@H](C)CO)C(=O)c2cccc(NC(=O)Nc3ccc(F)cc3)c2O[C@@H]1CN(C)Cc1ccncc1	65*	1	9
COCCNC(=O)c1cc(-c2ccccc2OC)on1	2	0	?
C[C@@H]1CN([C@@H](C)CO)C(=O)c2cccc(NS(C)(=O)=O)c2O[C@@H]1CN(C)Cc1ccccc1	0	2	13
CCCNC(=O)[C@@H]1[C@@H](CO)[C@@H]2Cn3c(cccc3=O)[C@H]1N2CCC(F)(F)F	0	6	9
COc1ccccc1C(=O)Nc1ccc2c(c1)C(=O)N(C)C[C@@H](OC)[C@H](C)CN(C)[C@@H](C)CO2	0	6	47*
CC(C)c1cc(-c2cc(C(=O)NCc3ccccc3)on2)nc(NC2CCCC2)n1	0	0	22*
COc1ccccc1-c1cn(CC[C@H]2CC[C@H](NC(=O)NC(C)C)[C@H](CO)O2)nn1	0	2	-6
CC(C)(C)[S@@](=O)N1Cc2cc(C(=O)NCc3ccc4c(c3)OCO4)nc(-c3cccc(-c4ccncc4)c3)c2[C@H]1CCO	0	.	-5
C/C(=N/NC(=O)CNC(=O)Cc1ccccc1)c1ccc(Cl)cc1	0	-5	7
